Screening results: PubChem BioAssay, several laboratories
Fh CTSL1 inh: Fasciola hepatica cathepsin L1 inhibitors, primary screen, counter-screen for PFM18AAP inhibitor project, biochemical, QFRET, fluorogenic peptide substrate; recombinant F. hepatica cathepsin L1, Z-Leu-Arg-MCA fluorescence; inhibition, % at 5.96 µM; 300,000 tested, 0.49% active;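 active = inhibition above the mean of all tested compounds plus 3 SD, set per screening campaign, cut at about 17% in these data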;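 note: 0% = plate median of test compound wells and 100% = 1 µM Z-Phe-Ala-diazomethylketone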
Diaph inh CS: diaphorase inhibitors and chemical oxidizers, primary screen, counter-screen for diaphorase-coupled primary assays, biochemical, uHTS, resorufin fluorescence; diaphorase resazurin-to-resorufin fluorescence, NADH, 16 min; bacterial (C. kluyveri) enzyme, not human; inhibition, % at 20 µM; 190,000 tested, 0.69% active;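 active = primary screen inhibition at 20 µM above a set limit, cut at about 50% in these data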;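 note: plate controls were DMSO with full reaction for no effect and wells lacking NADH for full effect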
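Assay system: diaphorase enzyme from Clostridium kluyveri. Quantity: enzyme working solution with 0.14 U/mL diaphorase. Schedule: reaction incubation of 16 min at room temperature. Technique: resorufin fluorescence, excitation 544 nm, emission 590 nm. Controls: No-NADH positive control and DMSO neutral control.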
Diaphorase act: compounds boosting diaphorase resazurin reduction – biochemical, uHTS, resorufin fluorescence, counter-screen for diaphorase-coupled primary assays, primary screen; Diaphorase/resazurin coupled assay, 16 min; active compounds read high; 1 = vehicle wells, 0 = NADH-free wells; activation factor at 20 µM; 190,000 tested, 0.005% active; AID 1229, 2008;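 active = diaphorase activity raised at least twofold by the compound at 20 µM; inactive = activation factor below 2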
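test system = bacterial diaphorase enzyme (C. kluyveri) | quantity = enzyme 0.07 U/mL final | reagent = NADH substrate 0.114 mM plus resazurin dye 0.1 mM, final | incubation = 16 min enzyme reaction, ambient temperature | buffer or medium = HEPES pH 7.4 buffer with MgCl2 and Tween 20 | signal = fluorescence of resorufin, 544 nm excitation, 590 nm emission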
ATG4B inh: ATG4B protease inhibitors, primary screen, biochemical, fluorescence, uHTS. ATG4B cleavage of LC3-PLA2, NBD-HPC fluorescence, 1 h. inhibition, % at 8.33 µM. 340,000 tested, 0.51% active; in the data active = inhibition above about 40%
Target sequence (Q9Y4P1 whole entry, looked up): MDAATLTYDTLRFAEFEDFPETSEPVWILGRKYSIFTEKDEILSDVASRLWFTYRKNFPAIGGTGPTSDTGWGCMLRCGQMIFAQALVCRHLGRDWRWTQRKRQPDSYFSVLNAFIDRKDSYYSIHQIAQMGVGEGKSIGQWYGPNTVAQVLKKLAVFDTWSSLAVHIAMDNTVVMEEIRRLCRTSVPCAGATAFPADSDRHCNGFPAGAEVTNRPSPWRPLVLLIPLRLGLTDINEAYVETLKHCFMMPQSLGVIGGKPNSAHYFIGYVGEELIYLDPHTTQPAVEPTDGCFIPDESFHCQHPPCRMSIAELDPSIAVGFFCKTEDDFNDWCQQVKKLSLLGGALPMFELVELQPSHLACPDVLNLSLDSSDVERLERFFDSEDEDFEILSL
HKDC1 inhibitor: HKDC1 hexokinase inhibitors, primary screen, biochemical, fluorescence, uHTS; Q2TB90; recombinant HKDC1, G6PDH/diaphorase resazurin coupled fluorescence; inhibition, % at 20 µM; 340,000 tested, 0.16% active;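 active = inhibition above about 35% when tested at 20 µM, limit read from the data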;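 note: plate controls were DMSO wells with enzyme for no effect and DMSO wells lacking enzyme for full effect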
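Assay system: in-house recombinant HK5 (HKDC1) enzyme. Input: HKDC1 at 5 µg/mL. Medium: Tris pH 8.0 buffer with MgCl2, Tween-20, BSA, BME. Dosing: single 20 µM dose. Schedule: 90 min reaction incubation at room temperature, dark. Signal: resazurin-to-resorufin fluorescence via G6PDH and diaphorase coupling, 525/613 nm. Controls: DMSO-enzyme wells negative, buffer-substituted wells positive.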
ATG4B conf: ATG4B protease inhibitors, retest, confirmation, biochemical, fluorescence, single concentration | shares compounds with ATG4B inh | ATG4B protease fluorescent substrate cleavage assay | inhibition, % at 8.33 µM | 320 tested, 92% active; in the data active = inhibition above about 39%
PLA2 counter: PLA2 enzyme inhibition, counter-screen for ATG4B inhibitor project, biochemical, single concentration, uHTS hits | shares compounds with ATG4B inh | purified PLA2, NBD-C6-HPC fluorescence, 45 min | inhibition, % at 8.33 µM | 1,600 tested, 66% active; in the data active = inhibition above about 50%
Target sequence (P04054 whole entry, looked up): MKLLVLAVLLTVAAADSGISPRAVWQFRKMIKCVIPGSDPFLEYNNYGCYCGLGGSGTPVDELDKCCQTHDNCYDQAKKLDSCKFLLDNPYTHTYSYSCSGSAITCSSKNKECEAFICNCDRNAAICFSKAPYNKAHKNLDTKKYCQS
The depositor's hits bear a star; / = not tested or not shown. In the library only some 1.4% were active in any assay of this set; here they are far more common.

SMILES | Fh CTSL1 inh | Diaph inh CS | Diaphorase act | ATG4B inh | HKDC1 inhibitor | PLA2 counter | others
Cc1ccccc1CSc1nnnn1-c1ccc(C(N)=O)cc1 | 2 | / | / | 58* | 3 | 54*
Cc1cc(NS(=O)(=O)c2ccc(Nc3nc(-c4ccc(C)c(C)c4)cs3)cc2)no1 | -3 | 12 | 0.9 | 44* | -7 | 38 | ATG4B conf=71*
O=C(CN1C(=O)NC2(CCOc3ccccc32)C1=O)NCc1ccccc1 (stereo not given) | / | / | / | -1 | -5 | /
COc1ccc(CNC(=O)C(C)Sc2nc3ccccc3c(=O)n2CC2CCCO2)cc1 (stereo not given) | / | / | / | -4 | -2 | /
C[C@]12c3[nH]c4ccc(Cl)cc4c3CCN1C(=O)[C@@H](CC(=O)NCCc1ccccn1)C[C@@H]2C(=O)N1CCCCC1 | / | / | / | -9 | -3 | /
O=C(Nc1nc2nc(-c3ccccc3)cc(-c3ccccc3)n2n1)c1ccco1 | 1 | 8 | 0.9 | 42* | 1 | 51*
Fc1ccc(CSc2nc3ccccc3[nH]2)c2ccccc12 | 3 | 21 | 0.8 | 66* | 1 | 74*
Cc1cnc(C(=O)OC(C(=O)c2c[nH]c3ccccc23)c2ccccc2)cn1 (stereo not given) | -29 | / | / | -4 | -1 | /
Cc1ccc(O)c(C(=O)c2cnn(C(=O)Cc3csc(C)n3)c2)c1 | 0 | 15 | 0.9 | 43* | 5 | /
S=C(Nc1ccccc1Oc1ccccc1)NC1CCCC1 | -1 | -9 | 1.1 | 24 | 4 | /
FC(F)(F)c1cccc(NC(=S)NCc2ccc(Cl)cc2)c1 | -3 | 9 | 0.9 | 14 | -4 | /
S=C(NCCSCc1c(Cl)cccc1Cl)Nc1ccccc1 | 4 | 28 | 0.7 | 45* | 5 | 50*
CC(/C=C1\SC(=S)N(NS(=O)(=O)c2ccccc2)C1=O)=C\c1ccccc1 | 7 | / | / | 49* | 8 | 47 | ATG4B conf=59*
Cc1ccc2oc(C(=O)N3CCCCCC3)c(C)c2c1 | 11 | / | / | 2 | -3 | /
CCc1cccc(CC)c1NC(=O)COC(=O)c1ccccc1-c1nc2ccccc2s1 | 3 | 22 | 0.8 | 66* | 1 | 74*
CCCCn1c(NC(=O)c2ccc(F)cc2)c(C#N)c2nc3ccccc3nc21 | -5 | / | / | / | / | /
Cc1ccc(C(C)C)c(OCC(=O)Nc2ccccc2N2CCN(C)CC2)c1 | 0 | 16 | 0.8 | 54* | 1 | 66*
O=S(=O)(Nc1ncnc2sc3c(c12)CCC3)c1ccc2ccccc2c1 | 5 | 11 | 0.9 | 41* | 3 | 56*
COc1c(CC=C(C)C)cc(C2CC(=O)c3c(O)cc(O)cc3O2)cc1CC=C(C)C (stereo not given) | 0 | / | / | -11 | 6 | /
COc1ccc2c(c1)[C@@H]1[C@H](CO2)[C@H](c2ccccc2)[C@]2(C)C(=O)Nc3ccc(C)cc3C(=O)N12 | -2 | / | / | 46* | 0 | 71*
COc1ccc(-c2ccc(NS(=O)(=O)c3cc([N+](=O)[O-])c(C)c([N+](=O)[O-])c3)cc2)nn1 | 2 | / | / | -4 | -1 | /
O=C(CNc1cccc(S(=O)(=O)N2CCCC2)c1)Nc1cccc(C(F)(F)F)c1 | / | / | / | -10 | 0 | /
CC(C)COc1ccc(CNC(=S)NCc2ccccc2)cc1 | 1 | 23 | 0.8 | 64* | 3 | 76*
S=C(NCCSCc1ccc(Cl)c(Cl)c1)Nc1ccccc1 | 0 | / | / | 41* | 2 | 45 | ATG4B conf=64*
Cc1ccc(OS(=O)(=O)c2c(C)nn(C)c2Cl)c(C)c1 | -1 | / | / | -9 | -1 | /
SMILES | Fh CTSL1 inh | Diaph inh CS | Diaphorase act | ATG4B inh | HKDC1 inhibitor | PLA2 counter | others
CC(C)CCn1c(=O)c2ccccc2c2ccccc2c1=O | 4 | 18 | 0.8 | 64* | 0 | 71*
COc1cc(CN2CCNC(=O)C2CC(=O)NC2CCC2)cc(OC)c1 (stereo not given) | 2 | / | / | 8 | 6 | /
COc1ccc([C@H]2CC(=O)C=C(c3cc(C=O)ccc3OC)C2)cc1 | / | / | / | 9 | -1 | /
Cc1ccccc1CN(c1ccc(C(=O)N/N=C/c2ccc(OCC(N)=O)cc2)cc1)S(C)(=O)=O | 3 | 13 | 0.9 | 46* | 0 | 47
O=C(/C=C/c1ccc(OCCCF)cc1)NCc1cccc(Cl)c1 | 1 | 24 | 0.8 | 45* | -1 | 49
CC(=O)N1CCc2cc(Br)cc(S(=O)(=O)NCCCN(C)Cc3ccccc3)c21 | -2 | / | / | -5 | -6 | /
CCCc1cc2nnc(SCC(=O)N(C)C3CCCCC3)n2c(N)n1 | 0 | / | / | 5 | -1 | /
Clc1ccc(CNC2CCCC2)c(Cl)c1 | 3 | 7 | 0.9 | 5 | -11 | /
O=c1cc(-c2ccccc2Cl)oc2c(NS(=O)(=O)c3cc(Cl)cc(Cl)c3O)ccc(O)c12 | 0 | 49 | 0.5 | 101* | 13 | 103*
CCOC(=O)C1=C(c2ccccc2)NC(SCC(=O)Nc2ccccc2C)=C(C#N)C1c1ccco1 (stereo not given) | 2 | 15 | 0.8 | 66* | 15 | 72*
CC1(C)Cc2c(sc(NC(=S)NC(=O)c3ccccc3)c2C(=O)O)CO1 | 3 | 78* | 0.2 | 41* | 1 | 32 | ATG4B conf=74*
CCc1ccc(-c2nc(CS(=O)CC(=O)NCCCN3CCC(C)CC3)c(C)o2)cc1 (stereo not given) | -2 | / | / | -8 | 1 | /
CN1/C(=C\C(=O)CSc2nnc(NCc3ccccc3)s2)C(C)(C)c2ccccc21 | -4 | 20 | 0.8 | 42* | -10 | 38
O=C(O)c1cc2c(cc1NC(=O)c1ccccc1C(F)(F)F)OCCCO2 | -3 | / | / | 63* | -5 | 63*
O=C(O)C1(c2ccccc2)CCN(S(=O)(=O)c2cccc(Cl)c2)CC1 | 0 | / | / | 4 | -1 | /
COc1ccc(-n2c(C)c(C(C)=O)c3cc(OCC(N)=O)ccc32)cc1 | 0 | 36 | 0.6 | 50* | 4 | 58*
